Measurements pooled from the literature.
Each line is one published result; the experiments were not run side by side.
PRMT3: Protein arginine N-methyltransferase 3 (PRMT3, Homo sapiens, UniProt O60678)
LDHA: L-lactate dehydrogenase A chain (LDHA, Homo sapiens, UniProt P00338)
MAOA: Amine oxidase [flavin-containing] A (MAOA, Homo sapiens, UniProt P21397)
ADRA1A: Alpha-1A adrenergic receptor (ADRA1A, Homo sapiens, UniProt P35348)
Tspo: Translocator protein (Tspo, Rattus norvegicus, UniProt P16257)

SMILES | target | assay | conditions | inhibition [%]
N=C(NCCCSC[C@H]1O[C@@H](n2cnc3c(NCCCc4ccccc4)ncnc32)[C@H](O)[C@@H]1O)NCCCc1ccccc1 | PRMT3 | enzyme activity, inhibitor, fluorescence | 10 µM | 10.4
COC(=O)CN=c1scc(-c2ccccc2)n1-c1ccc(OC)cc1 | LDHA | enzyme activity, inhibitor, fluorescence | 100 µM, pH 7.2 | 49
O=C(Nc1ccc([N+](=O)[O-])cc1C(F)(F)F)c1cc(Cl)ccc1O | MAOA | enzyme activity, inhibitor | 1 µM, 20 min | 13
COC(=O)CN=c1scc(-c2ccccc2)n1-c1ccc(C)cc1 | LDHA | enzyme activity, inhibitor, fluorescence | 100 µM, pH 7.2 | 52
N=C(NCCCSC[C@H]1O[C@@H](n2cnc3c(NCCCc4ccccc4)ncnc32)[C@H](O)[C@@H]1O)Nc1ccccc1 | PRMT3 | enzyme activity, inhibitor, fluorescence | 10 µM | 4.92
O=C(Nc1cc(Cl)cc(Cl)c1)c1cc(Cl)ccc1O | MAOA | enzyme activity, inhibitor | 1 µM, 20 min | 4
Cc1ccc(Nc2nccc(N(C)c3ccc4c(C)n(C)nc4c3)n2)cc1S(N)(=O)=O | Ribosomal protein S6 kinase alpha-1 (Rps6ka1, Rattus norvegicus, UniProt Q63531) | enzyme activity, inhibitor | 10 µM | 41
Cc1ccc(-n2nc(C(C)(C)C)cc2NC(=O)Nc2ccc(OCCN3CCOCC3)c3ccccc23)cc1 | Tyrosine-protein phosphatase non-receptor type 1 (PTPN1, Homo sapiens, UniProt P18031) | enzyme activity, inhibitor | 10 µM | 18
CCCNc1nc2ccccc2n1Cc1ccc(Cl)cc1 | ADRA1A | ligand displacement | 10 µM | -2.69
Nc1ncnc2c1ncn2[C@@H]1O[C@H](CSCCNC(=O)NCc2ccccc2)[C@@H](O)[C@H]1O | PRMT3 | enzyme activity, inhibitor, radiometric | 10 µM | > 95
O=C(Nc1ccc(OC(F)(F)F)cc1)c1cc(Cl)ccc1O | MAOA | enzyme activity, inhibitor | 1 µM, 20 min | 74
CC[C@H](C)[C@H](NC(=O)[C@H](CCC(N)=O)NC(=O)[C@H](CC(C)C)NC(=O)[C@H](CCSC)NC(=O)[C@H](CCCCN)NC(=O)[C@H](CO)NC(=O)[C@H](CO)NC(=O)[C@H](CCSC)NC(=O)[C@H](CC(C)C)NC(=O)[C@H](CC(N)=O)NC(=O)[C@@H](NC(=O)[C@@H](NC(=O)[C@H](CO)NC(=O)[C@H](CC(C)C)NC(=O)[C@H](CS)NC(=O)[C@H](CCCNC(=N)N)NC(=O)[C@H](CC(=O)O)NC(=O)[C@H](Cc1c[nH]c2ccccc12)NC(=O)[C@H](Cc1ccccc1)NC(=O)[C@H](C)NC(=O)[C@H](CCC(=O)O)NC(=O)[C@@H](N)CCCCN)C(C)C)[C@@H](C)CC)C(=O)N[C@@H](CC(N)=O)C(=O)N[C@@H](C)C(=O)O | Cyclin-dependent kinase 5, with p25 (CDK5, Homo sapiens, UniProt Q00535) | enzyme activity, inhibitor, radiometric | 50 µM | 20
Oc1cccc(Nc2nc(-c3ccc(F)cc3F)cs2)c1 | Vasoactive intestinal polypeptide receptor 1 (VIPR1, Homo sapiens, UniProt P32241) | cell-free assay | 10 µM | -0.5
COc1cc(/C=C/C(=O)N2CCc3ccccc3C2)ccc1OCc1ccccc1 | MAOA | enzyme activity, inhibitor, fluorescence | 62.5 µM | 20.6
O=C(Nc1ccccc1)c1ccc(Cl)cc1 | MAOA | enzyme activity, inhibitor | 1 µM, 20 min | 18
N=C(NCCCSC[C@H]1O[C@@H](n2cnc3c(NCCCc4ccccc4)ncnc32)[C@H](O)[C@@H]1O)NCC1CC1 | PRMT3 | enzyme activity, inhibitor, fluorescence | 10 µM | -19.4
COc1cc([N+](=O)[O-])ccc1NC(=O)c1ccccc1O | MAOA | enzyme activity, inhibitor | 1 µM, 20 min | 9
COc1ccc2c(c1)[C@H](NCCC(C)C)C[C@H]2c1ccc(Cl)c(Cl)c1 (relative stereo) | Glutathione reductase, mitochondrial (GSR, Homo sapiens, UniProt P00390) | enzyme activity, inhibitor | 25 µM | < 12
N=C(NCCCSC[C@H]1O[C@@H](n2cnc3c(NCCCc4ccccc4)ncnc32)[C@H](O)[C@@H]1O)NCC1CCC1 | PRMT3 | enzyme activity, inhibitor, fluorescence | 10 µM | 0
O=C(c1ccc(Cl)cc1)N(Cc1ccccc1)C1CCCCC1 | ADRA1A | cell-free assay | 10 µM | 17
O=C(Nc1ccc(C(F)(F)F)cc1)c1cc(Cl)ccc1O | MAOA | enzyme activity, inhibitor | 1 µM, 20 min | 82
COC(=O)CN=c1scc(-c2ccccc2)n1-c1ccccc1OC | LDHA | enzyme activity, inhibitor, fluorescence | 100 µM, pH 7.2 | 48
COc1cc(NC(C)=O)c(Cl)cc1C(=O)Nc1nccs1 | ADRA1A | cell-free assay | 10 µM | 13.9
Cc1ccc2c(ccn2CCC2CCN(C(=O)OC(C(F)(F)F)C(F)(F)F)CC2)c1 | Fatty-acid amide hydrolase 1 (Faah, Rattus norvegicus, UniProt P97612) | enzyme activity, inhibitor | 10 µM | 36
CNC(=O)[C@@]12C[C@@H]1[C@@H](n1cnc3c(NC)nc(C#Cc4ccc(Cl)s4)nc31)[C@H](O)[C@@H]2O | Tspo | ligand displacement, radioligand | 10 µM | 60 to 70
O=C(Nc1ccc([N+](=O)[O-])cc1Cl)c1cc2ccccc2cc1O | MAOA | enzyme activity, inhibitor | 1 µM, 20 min | -2
N#Cc1cc(Cn2c(N3CCCC3)nc3ccccc32)ccc1F | Tspo | cell-free assay | 10 µM | 76.7
O=C(Nc1ccc([N+](=O)[O-])cc1[N+](=O)[O-])c1ccccc1O | MAOA | enzyme activity, inhibitor | 1 µM, 20 min | 49
CN1CC(Oc2cnc(C#N)cc2-c2ccn3nc(NC(=O)C4CC4)cc3c2)C1 | Wee1-like protein kinase 2 (WEE2, Homo sapiens, UniProt P0C1S8) | enzyme activity, inhibitor | 1 µM | 3
